From ChEMBL document CHEMBL3399923, “Design and synthesis of new bioisosteres of spirooxindoles (MI-63/219) as anti-breast cancer agents” (Bioorg Med Chem, 2015)

Tests used:
MDA-MB-231 = assay: Cytotoxicity against human MDA-MB-231 cells after 48 hrs by MTT assay; format: functional, cell-based; details: MDA-MB-231, 48 h
In short: (§1)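 MTT viability screen for cytotoxicity across the breast cancer and normal kidney epithelial lines; IC50 reported in µM.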

MCF7 = assay: Cytotoxicity against human MCF7 cells after 48 hrs by MTT assay; format: functional, cell-based; details: MCF7, 48 h; in short: as §1
HEK293 = assay: Cytotoxicity against human HEK293 cells after 48 hrs by MTT assay; format: cell-based; details: HEK293, 48 h; in short: as §1
Vero = assay: Cytotoxicity against African green monkey Vero cells after 48 hrs by MTT assay; format: cell-based; details: Chlorocebus sabaeus; in short: as §1

| Structure (SMILES) | IC50 (MDA-MB-231) [µM] | IC50 (MCF7) [µM] | IC50 (HEK293) [µM] | IC50 (Vero) [µM] |
| --- | --- | --- | --- | --- |
| COc1ccc([C@H]2C(C(=O)c3ccccc3)C3(N[C@@H]2c2ccccc2)C(=O)Nc2ccccc23)cc1 (some centres not stated) | 30.5 | 20.6 | > 50 | 43.5 |
| O=C(c1ccc(OCCN2CCCC2)cc1)C1[C@H](c2ccccc2)[C@@H](c2ccccc2)NC12C(=O)Nc1ccccc12 (some centres not stated) | 16.8 | 23 | 25.3 | 19.4 |
| CN(C)CCOc1ccc(C(=O)C2[C@H](c3ccccc3)[C@@H](c3ccccc3)NC23C(=O)Nc2ccc([N+](=O)[O-])cc23)cc1 (some centres not stated) | 17.8 | 17.2 | 24.2 | 28.8 |
| O=C(c1ccc(OCCN2CCOCC2)cc1)C1[C@H](c2ccccc2)[C@@H](c2ccccc2)NC12C(=O)Nc1ccc([N+](=O)[O-])cc12 (some centres not stated) | > 50 | 24.7 | 45.4 | > 50 |
| O=C(c1ccc(OCCN2CCOCC2)cc1)C1[C@H](c2ccccc2)[C@@H](c2ccccc2)NC12C(=O)Nc1ccccc12 (some centres not stated) | > 50 | > 50 | > 50 | > 50 |
| O=C(c1ccc(OCCN2CCOCC2)cc1)C1[C@H](c2ccccc2)[C@@H](c2ccccc2)NC12C(=O)Nc1ccc(Cl)cc12 (some centres not stated) | 19.2 | 18 | 25.4 | 30.8 |
| CN(C)CCCOc1ccc(C(=O)C2[C@H](c3ccccc3)[C@@H](c3ccccc3)NC23C(=O)Nc2ccccc23)cc1 (some centres not stated) | 9.2 | 9.6 | > 50 | > 50 |
| CCN(CC)CCOc1ccc(C(=O)C2[C@H](c3ccccc3)[C@@H](c3ccccc3)NC23C(=O)Nc2ccccc23)cc1 (some centres not stated) | 14.5 | 13.4 | 23.2 | 20.6 |
